# Screening data from PubChem BioAssay.
# dFosB activator: mouse delta FosB homodimer activation; activation, % at 25 µM; P13346; 0.99% of 340,000 active; purified delta FosB, TAMRA-CDK5 oligo fluorescence polarization; percent of positive-control signal above neutral wells;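 active = mean activation above about 17%, with every replicate also reaching it, limit read from the data, passing the limit was not always enough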
# Target sequence (P13346 whole entry, looked up): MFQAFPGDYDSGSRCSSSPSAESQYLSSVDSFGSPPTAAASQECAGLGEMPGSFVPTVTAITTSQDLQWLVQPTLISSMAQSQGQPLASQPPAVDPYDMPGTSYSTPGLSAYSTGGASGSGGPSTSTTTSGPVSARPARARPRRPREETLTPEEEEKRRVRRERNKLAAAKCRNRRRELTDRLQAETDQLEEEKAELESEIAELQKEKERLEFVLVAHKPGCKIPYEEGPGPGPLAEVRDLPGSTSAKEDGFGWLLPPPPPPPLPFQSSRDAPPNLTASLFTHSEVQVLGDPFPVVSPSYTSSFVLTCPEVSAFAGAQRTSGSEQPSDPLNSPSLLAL
# CAL PDZ FP-1: human CAL PDZ-peptide interaction inhibition | 0.02% of 330,000 active | Q9HD26 | purified CAL PDZ, TMR-peptide fluorescence polarization, 1 h | inhibition, % at 20 µM;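 active = highest replicate inhibition of at least 40%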;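 note: plate controls were DMSO neutral control wells for no effect and unlabeled competitor peptide control wells for full effect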
#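 material = purified tagged CAL PDZ domain construct (CerCALP) | buffer or medium = sodium phosphate/NaCl buffer pH 7.4 with TCEP, IgG, Thesit | reagent = TMR-labelled reporter peptide T*-PRC34 bound in PDZ groove | incubation = 1 h room-temperature incubation prior to read | measured by = fluorescence polarization (mP) | evaluation = percent inhibition from loss of millipolarization | control set = unlabelled peptide and DMSO controls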
# CDK5 p35 inh: blocks human CDK5/p35 kinase activity | Q00535+Q15078 | Recombinant CDK5/p35, ADP-Glo luminescence, 60 min | inhibition, % at 10 µM | 0.01% of 330,000 active | AID 488839;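 active = highest replicate inhibition of at least 50% and at least 75% of replicates reaching 50%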;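 note: plate controls were DMSO neutral control for no effect and GW8510 at 10 µM for full effect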
# S100A4 inh HTS: blocks human S100A4 binding to myosin IIA peptide. P26447. S100A4/TAMRA-MyoIIA peptide fluorescence polarization. inhibition, % at 10.7 µM. 0.14% of 360,000 active. AID 652163;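 active = mean inhibition of at least 70% across replicates, with every replicate also reaching that level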
# Target sequence (P26447 whole entry, looked up): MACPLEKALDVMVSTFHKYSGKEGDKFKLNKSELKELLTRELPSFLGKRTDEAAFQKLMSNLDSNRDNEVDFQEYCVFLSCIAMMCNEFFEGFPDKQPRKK
#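 Test system – S100A4 monomer (human) · Compound – single-point compound testing · Schedule – 5 min incubation before reading · Probe or stimulus – TAMRA-labelled myosin IIA heavy-chain peptide probe, 5 nM · Benchmarks – neutral control DMSO, positive control TFP · Medium – Calcium-containing HEPES buffer, pH 7.2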
# C2C12 statin: suppressors of simvastatin-induced myotoxicity in C2C12 myotubes; ATP luminescence, 48 h; scaled: DMSO 0, geranylgeraniol control 100; 0.78% of 330,000 active; AID 602340; rescue of ATP level, % at 7.49 µM;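 active = mean ATP rescue above about 67%, or every replicate alone reaching that limit, limit read from the data, passing the limit was not always enough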;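 note: myotubes were challenged with 10 µM simvastatin during compound exposure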
# CAL PDZ FP-2: inhibitors of human CAL PDZ peptide binding | AID 602252 | Q9HD26 | purified CAL PDZ, TMR-peptide fluorescence polarization, 1 h | inhibition, % at 24.9 µM | 0.92% of 300,000 active;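 active = mean inhibition of at least 30% with at least half of replicates also reaching 30%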;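 note: 0% = DMSO neutral control and 100% = excess unlabeled competitor peptide PRC23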
# Active calls of the source: *; ? = inconclusive; . = not tested or not shown. Only some compounds are listed: those with a hit (about 2% of all), similar ones and a draw of the others.
SMILES,dFosB activator,CAL PDZ FP-1,CDK5 p35 inh,S100A4 inh HTS,C2C12 statin,CAL PDZ FP-2
CC(=O)Nc1cc(C(F)(F)F)ccc1OCCOc1ccccc1,-9,0,-1,.,-10,-1
COc1ccc2[nH]cc(CCNS(=O)(=O)c3ccc(NC(C)=O)cc3)c2c1,1,0,-1,1,.,2
O=C(CSc1nnnn1-c1ccccc1)Nc1ncc(Cc2cccc(Cl)c2Cl)s1,77*,-3,2,2,.,-2
COc1ccc(Cc2nnc(NC(=O)c3cc(OC)cc(OC)c3)s2)cc1,-8,.,2,-1,1,-3
Cc1cccc(-c2ncc(CN3CCCC(CO)(Cc4cccc(Cl)c4)C3)cn2)c1 (stereo unspecified),-9,16,-1,-3,2,57*
Cc1sc2nc(SCC(=O)NCc3ccco3)n(-c3ccccc3)c(=O)c2c1C,2,-2,0,-3,-37,-2
Cc1cc(SCC(=O)Nc2ccc(O)cc2)n2ncc(-c3ccccc3)c2n1,3,-1,-1,-7,4,3
CCCn1c(O)c(N=NC(=O)CNC(=O)/C=C/c2ccc(OC)cc2)c2ccccc21,-10,-3,0,-1,9,0
O=C(NCc1cccnc1)C1CC2c3ccccc3C1c1ccccc12 (stereo unspecified),-4,-2,2,.,-5,-3
Cc1cccc(Oc2ccc(N)cc2)c1,-1,1,0,.,.,-4
Cn1cnc(CCNC(=O)C[C@@H]2CC[C@H]3[C@@H](COC[C@H](O)CN3C(=O)C3CC3)O2)c1,.,.,.,6,-11,.
Cc1cc(NC(=O)CCNS(=O)(=O)c2ccc3[nH]c(=O)oc3c2)ccc1Br,2,-1,0,10,3,-2
CCc1ccc(N2C(=O)CC(N3CCN(Cc4ccc5c(c4)OCO5)CC3)C2=O)cc1 (stereo unspecified),-6,-1,1,-16,3,85*
CN1c2ccsc2/C(=N/NC(=O)c2c(F)cccc2F)CS1(=O)=O,1,0,1,.,-20,1
COc1cccc2cc(-c3ccnc(N)n3)oc12,-18,10,-2,-1,-24,77*
C[C@@H]1CN([C@H](C)CO)C(=O)c2cc(C#CCc3ccccc3)cnc2O[C@@H]1CN(C)Cc1ccccn1,.,.,.,1,.,.
Cc1cc2c3c([nH]c2cc1S(=O)(=O)NCc1ccc(CN2CCCCCC2)o1)CC(C)(C)CC3=O,-8,-2,0,-11,-30,46*
Cc1csc(-c2cc(C(=O)NCc3ccc(F)cc3)n[nH]2)c1,.,.,.,6,0,.
Cc1cc2nc(C)n(CCCNC(=O)Nc3ccc(C#N)cc3)c2cc1C,-2,-3,1,.,6,-6
NC(=S)NNC(=O)c1ccccc1Cl,7,-1,2,-4,.,34*
O=C1C2C3CC(C(Br)C3Br)C2C(=O)N1c1ccccn1 (stereo unspecified),0,-1,1,.,.,44*
CCC(C)c1ccccc1NC(=O)c1cc2cccc([N+](=O)[O-])c2[nH]1 (stereo unspecified),.,.,.,0,.,.
Cc1ccc(NC(=O)CSCC(=O)Nc2ccc(N3CCOCC3)c(Cl)c2)cc1,-6,-2,1,.,121*,-3
C[C@H](CO)N1C[C@H](C)[C@@H](CN(C)S(=O)(=O)c2ccc(F)cc2)Oc2ccc(NC(=O)Cc3cn(C)c4ccccc34)cc2CC1=O,.,.,.,-79,102*,.
COc1ccc(CCNC(=O)CCn2c(=O)c3cccn3c3ccc(F)cc32)c(OC)c1OC,-14,-1,0,-1,-2,118*
SMILES,dFosB activator,CAL PDZ FP-1,CDK5 p35 inh,S100A4 inh HTS,C2C12 statin,CAL PDZ FP-2
Cc1cc(C)cc(NC(=O)c2ccc(NC(=O)c3ccco3)cc2)c1,-4,-3,1,0,5,-4
C=CCN(C(=O)c1csnn1)C(C(=O)NCc1ccccc1)c1ccccc1F (stereo unspecified),0,0,-4,-8,20,-4
COc1cccc(C(=O)NNC(=O)C2CC(C)=C(C)CC2C(=O)O)c1 (stereo unspecified),5,0,-2,.,99*,4
C[C@@H]1CN([C@@H](C)CO)C(=O)c2cccc(NC(=O)c3nc4ccccc4s3)c2O[C@H]1CN(C)Cc1ccc(C(=O)Nc2ccccc2N)cc1,.,.,.,-29,101*,.
CC(C)c1nc2cc(C(=O)N(C)C3CCOCC3)ccc2o1,-4,-1,-3,-2,.,43*
CCn1ccnc1CNCc1cn(-c2cc(C)ccc2C)nc1-c1ccccc1,0,-4,2,-8,.,1
CC(C)CC#Cc1ccc([C@H]2[C@H]3CN(C(=O)Cc4cccnc4)CC(=O)N3[C@H]2CO)cc1,.,.,.,107*,.,.
CC(C)NC(=O)Nc1ccc2c(c1)C(=O)N([C@@H](C)CO)C[C@H](C)[C@H](CN(C)Cc1ccccc1)O2,.,.,.,9,77*,.
Cc1[nH]c2ccc(-c3n[nH]c(=S)n3-c3ccccc3)cc2c1C,-8,0,1,-5,.,-2
COCCN(C(=O)COC(=O)COc1ccc(Cl)c(C)c1)c1c(N)n(Cc2ccccc2)c(=O)[nH]c1=O,-6,-1,1,-2,.,-6
COC(=O)CNc1cccc(C(F)(F)F)c1,-5,17,0,-2,-12,75*
C[C@@H]1CN([C@@H](C)CO)C(=O)c2cc(NC(=O)Nc3ccc(F)cc3)ccc2O[C@@H](C)CCCCO[C@H]1CN(C)Cc1ccncc1,.,.,.,.,107*,.
CCOC(=O)Cc1csc(NC(=O)c2ccc(C)cc2)n1,-10,-18,4,-1,.,1
COc1ccccc1OCCSc1nc2ccccc2n1CC(N)=O,8,.,0,-1,2,59*
NC(=O)CCc1c[nH]c2ccccc12,-1,1,1,.,109*,-3
CC(C)Oc1ccc(C(=O)NCc2ccco2)cc1,4,0,0,.,127*,1
Cc1cccc(CC(=O)NCC(=O)NCc2cc(=O)n(C)c(=O)n2C)c1,-3,-1,-1,-2,-8,62*
CC(C)c1ccc(NC(=O)COC(=O)c2c[nH]c(=O)[nH]c2=O)cc1,-2,-2,0,3,.,-1
CO[C@H]1CN(C)C(=O)c2cc(NC(C)=O)ccc2OC[C@H](C)N(Cc2ccccn2)C[C@H]1C,.,.,.,141*,-6,.
CC(=O)NCc1ccc(-c2csc(-c3cccs3)n2)cc1,-5,-1,-2,-3,26,-4
Cc1ccc(S(=O)(=O)NCCNc2ccc(Br)c(C)c2)cc1,-6,0,0,-11,-3,39*
CN(Cc1nc2ccccc2c(=O)[nH]1)C(=O)c1cc2c(s1)CCCCC2,-9,-1,-5,-6,4,-5
O=C(Nc1cccc(C(F)(F)F)c1)c1ccc(Cn2cc(Br)cn2)o1,-4,-1,1,.,44,76*
CCn1c(COc2cccc(C)c2C)nnc1SCC(=O)Nc1cc(C)on1,?,0,0,3,.,6
CCCC(=O)Nc1ccc2c(c1)OC[C@@H](C)N(C(=O)c1cnccn1)C[C@@H](C)[C@H](OC)CN(C)C2=O,.,.,.,142*,-15,.
COc1ccc(C2NCCc3c2[nH]c2ccccc32)cc1CSc1nc2ccccc2s1 (stereo unspecified),80*,-2,-1,-5,.,-2
